Data on 17 molecules can be found in ChEMBL document CHEMBL1123841, “3-Carbonylacrylic derivatives as potential antimicrobial agents. Correlations between activity and reactivity toward cysteine” (J Med Chem, 1987).

In brackets after ≈: the same amount, converted by molar mass.

Data set [1] in a line: Partition coefficient (logP). Type of data set: physicochemical. As to conditions: octanol/water. Put shortly: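 Octanol/water partition coefficient: some values measured experimentally by a standard literature procedure, with P = C_oct/C_H2O(1−α) correcting for ionization (α); the remaining values calculated by the method of Leo et al.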
The test system of the next data set is Streptococcus pyogenes. Description: Antimicrobial activity against Streptococcus pyogenes A(IVM P 134) was determined. It counts as functional. In outline: (§1)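 MIC determined by serial dilution in liquid medium; values expressed as micromoles/milliliter.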
A further data set has as its system Staphylococcus aureus. Put plainly: Antimicrobial activity against Staphylococcus aureus(ATCC 6538) was determined. It counts as functional. In outline:
as §1

A further data set relates to Microsporum canis. Put plainly: Antimicrobial activity against Microsporum canis(ATCC 11621) was determined. Type of data set: functional. Put shortly:
as §1

`O=C(O)/C=C/C(=O)c1ccccc1` had a logP in data set [1] of 1.94. Also, the MIC with Streptococcus pyogenes worked out at 30 µM (≈ 5.29 µg/mL); against Staphylococcus aureus, 1260 µM (≈ 222 µg/mL); with Microsporum canis, 1000 µM (≈ 176 µg/mL).
Turning to `C/C(=C\C(=O)O)C(=O)c1ccccc1`, the logP in data set [1] came to 2.44. The MIC is 2000 µM (≈ 380 µg/mL) in the data set on Streptococcus pyogenes and 18000 µM (≈ 3420 µg/mL) with Staphylococcus aureus.
With `C/C(=C/C(=O)O)C(=O)c1ccc(C)cc1`, the logP in data set [1] stood at 2.19. The results for the MIC against Streptococcus pyogenes, in the data set with Staphylococcus aureus and in the data set with Microsporum canis were 2000 µM (≈ 408 µg/mL), greater than 15000 µM and 3200 µM (≈ 654 µg/mL), respectively.
Taken in the same sequence, the figures for `COC(=O)/C=C/C(=O)c1ccccc1` were 2.24, 10 µM (≈ 1.9 µg/mL), 40 µM (≈ 7.61 µg/mL) and 2.6 µM (≈ 0.495 µg/mL).
Taken in the same sequence, the figures for `COC(=O)/C=C/C(=O)c1cccnc1` were 0.56, 42 µM (≈ 8.03 µg/mL), 160 µM (≈ 30.6 µg/mL) and 5 µM (≈ 0.956 µg/mL).
In the case of `CCCCC(=O)/C(C)=C(/C)C(=O)O`, the logP in data set [1] amounted to 0.9. In addition, the MIC against Streptococcus pyogenes is 3800 µM (≈ 700 µg/mL).
`C/C(=C/C(=O)c1ccc(C)cc1)C(=O)O` displayed a logP in data set [1] of 2.19. For the same molecule, the figures for the MIC in the data set on Streptococcus pyogenes, against Staphylococcus aureus and against Microsporum canis were 2000 µM (≈ 408 µg/mL), 15000 µM (≈ 3060 µg/mL) and 3200 µM (≈ 654 µg/mL), respectively.
`O=C(O)/C=C/C(=O)c1ccc(-c2ccccc2)cc1` had a logP in data set [1] of 3.9. Moreover, the MIC worked out at 6 µM (≈ 1.51 µg/mL) with Streptococcus pyogenes and 80 µM (≈ 20.2 µg/mL) against Staphylococcus aureus.
Consider `COC(=O)/C=C/C(=O)c1ccc(C)cc1`, for which, in data set [1], the logP stood at 2.74. Also, the MIC came out at 24 µM (≈ 4.9 µg/mL) against Streptococcus pyogenes, 50 µM (≈ 10.2 µg/mL) with Staphylococcus aureus and 50 µM (≈ 10.2 µg/mL) against Microsporum canis.
`Cc1ccc(C(=O)/C=C/C(=O)O)cc1` gave a logP in data set [1] of 2.44. The MIC in the data set with Streptococcus pyogenes is 13 µM (≈ 2.47 µg/mL); in the data set with Staphylococcus aureus it was 1000 µM (≈ 190 µg/mL); in the data set with Microsporum canis, 1000 µM (≈ 190 µg/mL).
Turning to `C/C(=C/C(=O)O)C(=O)c1ccccc1`, the logP in data set [1] was determined as 1.69. Moreover, the results for the MIC with Streptococcus pyogenes, against Staphylococcus aureus and in the data set on Microsporum canis were 2200 µM (≈ 418 µg/mL), greater than 16000 µM and 16000 µM (≈ 3040 µg/mL), respectively.
In data set [1], `COC(=O)/C=C\C(=O)c1ccccc1` came in with a logP of 1.49. Also, the MIC was 3 µM (≈ 0.571 µg/mL) in the data set on Streptococcus pyogenes, 40 µM (≈ 7.61 µg/mL) against Staphylococcus aureus and less than 2 µM in the data set with Microsporum canis.
Molecule `CCCCCCCC(=O)/C(C)=C(/C)C(=O)O` displayed a logP in data set [1] of 2.4. In addition, the lowest concentration to inhibit growth in the data set with Streptococcus pyogenes (MIC) was 320 µM (≈ 72.4 µg/mL).
`CCCCCCCCCCCC(=O)/C(C)=C(/C)C(=O)O`: the logP in data set [1] is 4.4. Besides, in the data set with Streptococcus pyogenes, the MIC is 10 µM (≈ 2.82 µg/mL).
In turn, `C/C(=C\C(=O)c1ccc(C)cc1)C(=O)O` had a logP in data set [1] of 2.94. The MIC worked out at 2000 µM (≈ 408 µg/mL) with Streptococcus pyogenes, 16000 µM (≈ 3270 µg/mL) in the data set with Staphylococcus aureus and 1200 µM (≈ 245 µg/mL) in the data set on Microsporum canis.
On to `O=C(O)/C=C/C(=O)c1cccnc1`, for which the logP in data set [1] came out at 0.26. Also, the MIC with Streptococcus pyogenes stood at 50 µM (≈ 8.86 µg/mL); in the data set with Staphylococcus aureus it was 1000 µM (≈ 177 µg/mL).
For `C/C(=C\C(=O)O)C(=O)c1ccc(C)cc1`, the logP in data set [1] is 2.94. In addition, the MIC amounted to 15000 µM (≈ 3060 µg/mL) against Staphylococcus aureus and 3200 µM (≈ 654 µg/mL) against Microsporum canis.

For orientation: logP means a log measure of how a compound divides between an organic and an aqueous phase. A high value points to higher lipophilicity. As usually defined, the MIC is the lowest concentration that inhibits growth of the organism. Lower therefore signals a more susceptible organism.
